24 molecules from ChEMBL document CHEMBL1122854, “Novel bis[1,6-dihydro-6,6-dimethyl-1,3,5-triazine-2,4-diamines] as antitrypanosomal agents” (1985) can be followed below.

Assay type in all cases: functional
What all share (settings): route subcutaneous

For assay [1], the system named is Trypanosoma brucei rhodesiense. Kind of assay: Antitrypanosomal activity was evaluated against Trypanosoma rhodesiense infections in mice, at dose 53 mg/kg, administered subcutaneously. The procedure, abridged: (§1)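 Six-week-old IUR/HA Swiss mice (30-32 g), 5 per dose, infected ip with 0.5 mL of a 1:50 000 dilution of heparinized heart blood from donor mice infected 3 days before (Wellcome CT strain). Single sc dose in peanut oil about 2 h post-inoculation. Deaths before day 4 counted toxic. ΔMST versus untreated controls; survivors at 30 days counted cured.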

Assay [2] deals with Trypanosoma brucei rhodesiense. Briefly: Antitrypanosomal activity was evaluated against Trypanosoma rhodesiense infections in mice, at dose 212 mg/kg, administered subcutaneously. The procedure, abridged:
as §1

For assay [3], the system named is Trypanosoma brucei rhodesiense. Briefly: Anti-trypanosomal activity against Trypanosoma rhodesiense infections in mice, 26 mg/kg administered subcutaneously. The procedure, abridged: as §1
The test system of assay [4] is Trypanosoma brucei rhodesiense. Briefly: Antitrypanosomal activity against Trypanosoma rhodesiense infections in mice, 106 mg/kg administered subcutaneously. The gist of the method: as §1
The test system of assay [5] is Trypanosoma brucei rhodesiense. Briefly: Antitrypanosomal activity was evaluated against Trypanosoma rhodesiense infections in mice, at dose 424 mg/kg, administered subcutaneously. The gist of the method: as §1
Assay [6] concerns Trypanosoma brucei rhodesiense. Briefly: Antitrypanosomal activity was evaluated against Trypanosoma rhodesiense infections in mice, at dose 106 mg/kg, administered subcutaneously. The gist of the method:
(§2)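 IUR/HA Swiss mice (six weeks old, 30-32 g) infected i.p. with Wellcome CT strain T. rhodesiense. A single subcutaneous dose in peanut oil was given about 2 h after inoculation, with five mice per dose level. Positive control was stilbamidine or 2-hydroxystilbamidine isethionate at 40 mg/kg. Deaths before day 4 were scored toxic, and 30-day survivors cured.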

In assay [7] the test system is Trypanosoma brucei rhodesiense. Briefly: Antitrypanosomal activity against Trypanosoma rhodesiense infections in mice, 424 mg/kg administered subcutaneously. The gist of the method: as §2
Assay [8] deals with Trypanosoma brucei rhodesiense. Briefly: Antitrypanosomal activity against Trypanosoma rhodesiense infections in mice, 6.6 mg/kg administered subcutaneously. The procedure, abridged: as §1
Assay [9] relates to Trypanosoma brucei rhodesiense. Briefly: Antitrypanosomal activity was evaluated against Trypanosoma rhodesiense infections in mice, at dose 1.6 mg/kg, administered subcutaneously. The gist of the method:
as §1

The subject of assay [10] is Trypanosoma brucei rhodesiense. Briefly: Antitrypanosomal activity was evaluated against Trypanosoma rhodesiense infections in mice, at dose 424 mg/kg, administered subcutaneously;Toxic. The gist of the method: as §2
The subject of assay [11] is Trypanosoma brucei rhodesiense. Briefly: Antitrypanosomal activity against Trypanosoma rhodesiense infections in mice, 3.3 mg/kg administered subcutaneously. The gist of the method: as §1
Assay [12] has as its system Trypanosoma brucei rhodesiense. Briefly: Antitrypanosomal activity was evaluated against Trypanosoma rhodesiense infections in mice, at dose 26 mg/kg, administered subcutaneously;Toxic. The gist of the method: as §2
The subject of assay [13] is Trypanosoma brucei rhodesiense. Kind of assay: Antitrypanosomal activity was evaluated against Trypanosoma rhodesiense infections in mice, at dose 106 mg/kg, administered subcutaneously;Toxic. The gist of the method: as §2
In assay [14] the test system is Mus musculus. Briefly: Antitrypanosomal activity was evaluated against Trypanosoma rhodesiense infections in mice, at dose 212 mg/kg, administered subcutaneously;Toxic. The procedure, abridged: as §2
The test system of assay [15] is Mus musculus. Briefly: Antitrypanosomal activity was evaluated against Trypanosoma rhodesiense infections in mice, at dose 53 mg/kg, administered subcutaneously;Cures. The procedure, abridged:
as §2

In assay [16] the test system is Mus musculus. Briefly: Antitrypanosomal activity was evaluated against Trypanosoma rhodesiense infections in mice, at dose 106 mg/kg, administered subcutaneously;Cures. The gist of the method: as §2
The subject of assay [17] is Mus musculus. Kind of assay: Antitrypanosomal activity was evaluated against Trypanosoma rhodesiense infections in mice, at dose 26 mg/kg, administered subcutaneously;Cures. The procedure, abridged: as §2
Assay [18] deals with Mus musculus. Briefly: Antitrypanosomal activity was evaluated against Trypanosoma rhodesiense infections in mice, at dose 6.6 mg/kg, administered subcutaneously;Cures. The procedure, abridged: as §2
Assay [19] relates to Mus musculus. Kind of assay: Antitrypanosomal activity was evaluated against Trypanosoma rhodesiense infections in mice, at dose 13 mg/kg, administered subcutaneously;Cures. The procedure, abridged: as §2
For assay [20], the system named is Mus musculus. Kind of assay: Antitrypanosomal activity was evaluated against Trypanosoma rhodesiense infections in mice, at dose 212 mg/kg, administered subcutaneously;Cures. The procedure, abridged:
as §2

In assay [21] the test system is Trypanosoma brucei rhodesiense. Kind of assay: Antitrypanosomal activity was evaluated against Trypanosoma rhodesiense infections in mice, at dose 26 mg/kg, administered subcutaneously. The gist of the method: as §2
Assay [22] deals with Mus musculus. Kind of assay: Antitrypanosomal activity was evaluated against Trypanosoma rhodesiense infections in mice, at dose 13 mg/kg, administered subcutaneously. The gist of the method:
as §2

For the molecule `CC1(C)N=C(N)N=C(N)N1c1ccc(OCCCCCCCCCCCCOc2ccc(N3C(N)=NC(N)=NC3(C)C)cc2)cc1.Cl.Cl`, the “Delta MST” value was found to be 0.4 days in assay [1]; 0.8 days in assay [2]; 0.2 days in assay [3]; 0.8 days in assay [4]; 0.8 days in [5].
`CC1(C)N=C(N)NC(Nc2ccc(NC3=NC(C)(C)N=C(N)N3)cc2)=N1.Cl.Cl`: the figures for the Toxic in [6] and in [7] were 4 and 5, respectively. The “Delta MST” value in assay [3] worked out at 1.3 days; in assay [4], 1.9 days.
For the molecule `CC1(C)N=C(N)N=C(N)N1c1ccc2oc3ccc(N4C(N)=NC(N)=NC4(C)C)cc3c2c1.Cl.Cl`, the Toxic in [6] and in assay [7] was 5 in each case. Further, the “Delta MST” value in assay [8] was -0.2 days; in assay [3], -0.2 days; in assay [9], 0.2 days.
`CC1(C)N=C(N)N=C(N)N1c1cccc2c(N3C(N)=NC(N)=NC3(C)C)cccc12.Cl.Cl` returned a Toxic in [10] of 3. Also, the Delta MST was 1.1 days in [3], -0.3 days in [4] and -0.3 days in [5].
For the molecule `CC1(C)N=C(N)N=C(N)N1c1ccc(OCCCCCCCCCCOc2ccc(N3C(N)=NC(N)=NC3(C)C)cc2)cc1.Cl.Cl`, the “Delta MST” value in assay [3] is -0.1 days; in assay [4], 0.1 days; in assay [5], 0.1 days.
With `CC1(C)N=C(N)N=C(N)N1c1ccc(N2C(N)=NC(N)=NC2(C)C)cc1.Cl.Cl`, the “Delta MST” value is 0.1 days in assay [8]; -0.1 days in assay [11]; 0 days in assay [3]; 0.2 days in assay [4]; 1 days in assay [5]; 0.1 days in assay [9]. Besides, the Toxic in assay [7] stood at 3.
As for `CC1(C)N=C(N)N=C(N)N1c1ccc(Sc2ccc(N3C(N)=NC(N)=NC3(C)C)cc2)cc1.Cl.Cl`, the Toxic was 5 in [6], 5 in assay [7] and 1 in assay [12]. Besides, the results for the “Delta MST” value in [8], in assay [11] and in assay [3] were 0.6 days, 0.6 days and 2.7 days, respectively.
For `CC1(C)N=C(N)N=C(N)N1c1ccc(SSc2ccc(N3C(N)=NC(N)=NC3(C)C)cc2)cc1.Cl.Cl`, the entries for the “Delta MST” value in assay [3], in assay [4] and in [5] were 0.1 days, 0.1 days and 0.5 days, respectively.
As for `Cl.Cl.NC1=NC(C2CCC3(CC2)N=C(N)N=C(N)N3c2ccc(Cl)cc2)N(c2ccc(Cl)cc2)C(N)=N1` (stereo not given), the values for the Toxic in assay [6] and in assay [7] were 4 and 5, respectively. Besides, in assay [3], the “Delta MST” value came out at 1 days.
On to `CC1(C)N=C(N)N=C(N)N1c1ccc(OCCCCOc2ccc(N3C(N)=NC(N)=NC3(C)C)cc2)cc1.Cl.Cl`, for which the “Delta MST” value amounted to 0 days in assay [8]; 0.2 days in [11]; 0.3 days in assay [3]; 1 days in assay [4]; 0 days in [9]. Further, the Toxic in assay [7] was found to be 5; in assay [12] it was 1; in assay [13], 4.
With `Cc1ccc(NC(=O)Nc2ccc(C)c(N3C(N)=NC(N)=NC3(C)C)c2)cc1N1C(N)=NC(N)=NC1(C)C.Cl.Cl`, the results for the Toxic in assay [7], in assay [12] and in assay [13] were 5, 2 and 2, respectively. For the same molecule, the “Delta MST” value in assay [3] and in assay [4] was 0 days in each case.
With `CC1(C)N=C(N)N=C(N)N1c1cc(Cl)c(N2C(N)=NC(N)=NC2(C)C)c(Cl)c1.Cl.Cl`, the “Delta MST” value in assay [1] and in assay [2] was -0.2 days in each case. The molecule also showed a Toxic with Mus musculus [14] of 4.
On to `COc1cc(-c2ccc(N3C(N)=NC(N)=NC3(C)C)c(OC)c2)ccc1N1C(N)=NC(N)=NC1(C)C.Cl.Cl`, for which the Cures is 3 in the assay on Mus musculus [15]; 2 with Mus musculus [16]; 4 in the assay with Mus musculus [17]; 3 with Mus musculus [18]; 3 in the assay with Mus musculus [19]; 2 in the assay with Mus musculus [20]. Also, the “Delta MST” value came out at 13.5 days in assay [8]; 4.9 days in assay [1]; 3.2 days in assay [2]; 7.2 days in [11]; 8.9 days in assay [3]; 11.2 days in assay [4]. In addition, the “Delta MST” value in assay [9] is 2.2 days. Also, the Toxic in assay [7] turned out to be 5.
`CC1(C)N=C(N)N=C(N)N1c1cc(C(=O)O)cc(N2C(N)=NC(N)=NC2(C)C)c1.Cl.Cl`: the “Delta MST” value in assay [3] was -0.1 days; in assay [4], 0.1 days; in [5], -0.1 days.
On to `CC1(C)N=C(N)N=C(N)N1c1cccc(N2C(N)=NC(N)=NC2(C)C)c1.Cl.Cl`, for which the Toxic in assay [6] worked out at 5; in assay [7] it was 5; in [21], 1. In addition, the “Delta MST” value in assay [8], in assay [11], in assay [3] and in [9] was 0 days throughout.
Consider `Cl.Cl.NC1=NC2(CCCCC2)NC(Nc2ccc(CCc3ccc(NC4=NC5(CCCCC5)NC(N)=N4)cc3)cc2)=N1`, for which the “Delta MST” value in assay [3], in [4] and in assay [5] was 0.2 days in each case.
On to `CC1(C)N=C(N)N=C(N)N1c1ccc(OCCOc2ccc(N3C(N)=NC(N)=NC3(C)C)cc2)cc1.Cl.Cl`, for which the Toxic came to 5 in [6], 5 in [7] and 4 in assay [12]. Besides, the “Delta MST” value came out at 2.6 days in assay [8], 1 days in assay [11], 8.9 days in [3] and 2.8 days in [9].
Consider `Cc1ccc(N2C(N)=NC(N)=NC2(C)C)cc1NC(=O)Nc1cc(N2C(N)=NC(N)=NC2(C)C)ccc1C.Cl.Cl`, for which, in assay [10], the Toxic is listed as 3. For the same molecule, the “Delta MST” value in assay [3], in [4] and in assay [5] was -0.1 days throughout.
For `CC1(C)N=C(N)N=C(N)N1c1ccc(CC(Cc2ccc(N3C(N)=NC(N)=NC3(C)C)cc2)C(=O)O)cc1.Cl.Cl`, in [10], the Toxic worked out at 2. For the same molecule, the figures for the “Delta MST” value in assay [3], in [4] and in assay [5] were 0 days, 0.2 days and 0 days, respectively.
With `CC1(C)N=C(N)N=C(N)N1c1ccc(OCCCCCOc2ccc(N3C(N)=NC(N)=NC3(C)C)cc2)cc1.Cl.Cl`, the Toxic (in [6]; in [7]; with Mus musculus [22]; in [21]) was 5 throughout. In addition, the “Delta MST” value in assay [8] was determined as 0.4 days; in assay [11], 0.2 days; in [9], 0 days.
With `CC1(C)N=C(N)N=C(N)N1c1ccc2c(c1)S(=O)(=O)c1cc(N3C(N)=NC(N)=NC3(C)C)ccc1C2.Cl.Cl`, the “Delta MST” value in assay [8] was 0.2 days; in assay [11] it was 0 days; in [3] it was 0 days; in assay [4] it was -0.3 days; in [9], 0 days. Moreover, the values for the Toxic in assay [7] and in assay [13] were 5 and 4, respectively.
As for `Cc1cc(S(=O)(=O)c2ccc(N3C(N)=NC(N)=NC3(C)C)cc2)ccc1N1C(N)=NC(N)=NC1(C)C.Cl.Cl`, the figures for the Toxic in assay [6], in assay [7] and in assay [12] were 5, 5 and 4, respectively. The figures for the “Delta MST” value in [8], in [11] and in [3] were 0.4 days, 0.2 days and 0.7 days, respectively.
For the molecule `CC1(C)N=C(N)NC(Nc2ccc(CCc3ccc(NC4=NC(C)(C)N=C(N)N4)cc3)cc2)=N1.Cl`, in assay [10], the Toxic is 3. Moreover, the “Delta MST” value worked out at 0.2 days in assay [3], 0.8 days in [4] and 0 days in assay [5].
Turning to `CC1(C)N=C(N)N=C(N)N1c1ccc(Cc2ccc(N3C(N)=NC(N)=NC3(C)C)cc2[N+](=O)[O-])c([N+](=O)[O-])c1.Cl.Cl`, the Toxic in assay [6] and in assay [7] was 5 throughout. Moreover, the “Delta MST” value in [3] worked out at 0.6 days.
